From ChEMBL document CHEMBL1124993, “2-Phenyl-2-(1-hydroxycycloalkyl)ethylamine derivatives: synthesis and antidepressant activity” (J Med Chem, 1990)
Calls of active or inactive are those of the source. No cut-off for these calls is given here.

Assays:
[1] = target: Norepinephrine transporter (Rattus norvegicus, UniProt Q9WTR4); experiment: Inhibition of uptake of tritiated norepinephrine (NE) into rat brain synaptosomes; assay type: functional, subcellular
[2] = target: Sodium-dependent serotonin transporter (Rattus norvegicus, UniProt P31652); experiment: Inhibition of uptake of [14C]-labelled serotonin (5-HT) into rat brain synaptosomes
Sequence of Sodium-dependent serotonin transporter (P31652 whole entry): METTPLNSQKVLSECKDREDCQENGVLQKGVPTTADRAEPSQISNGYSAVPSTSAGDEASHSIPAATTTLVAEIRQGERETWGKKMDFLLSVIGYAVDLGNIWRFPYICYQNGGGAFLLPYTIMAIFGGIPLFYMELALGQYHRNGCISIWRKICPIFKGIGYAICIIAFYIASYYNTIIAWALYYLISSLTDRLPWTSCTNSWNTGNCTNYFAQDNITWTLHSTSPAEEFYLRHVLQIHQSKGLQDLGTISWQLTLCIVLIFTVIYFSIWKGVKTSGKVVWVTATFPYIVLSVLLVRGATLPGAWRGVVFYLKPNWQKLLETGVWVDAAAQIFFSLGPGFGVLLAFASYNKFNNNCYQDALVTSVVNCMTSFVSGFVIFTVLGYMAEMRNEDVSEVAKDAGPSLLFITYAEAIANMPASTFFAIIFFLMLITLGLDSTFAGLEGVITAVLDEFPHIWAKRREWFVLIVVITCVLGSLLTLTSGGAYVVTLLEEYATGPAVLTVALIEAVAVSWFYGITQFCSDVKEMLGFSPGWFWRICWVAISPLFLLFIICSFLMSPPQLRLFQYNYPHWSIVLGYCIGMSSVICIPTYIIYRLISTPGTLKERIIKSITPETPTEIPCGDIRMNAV

[3] = system: Rattus norvegicus; experiment: In vivo noradrenergic responsiveness in the rat pineal gland at 10 mg/kg (ip) (single treatment); assay type: functional
Method in brief: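 Male Sprague–Dawley rats kept in continuous light, given saline twice daily for 5 days, then a single 10 or 30 mg/kg ip dose on day 5. 1 h later, isoproterenol 2 μmol/kg in 0.1% ascorbic acid (or vehicle). Pineal removed 2.5 min after, perchloric acid extract, cAMP by radioimmunoassay; % change versus isoproterenol-stimulated controls.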

[4] = system: Rattus norvegicus; experiment: (§1) In vivo noradrenergic responsiveness in the rat pineal gland at 10 mg/kg (ip) (chronic treatment); assay type: functional
Method in brief: (§2)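 Male Sprague–Dawley rats kept in continuous light, dosed ip twice daily for 5 days (nine injections). 1 h after last dose, isoproterenol 2 μmol/kg in 0.1% ascorbic acid (controls: vehicle); pineal removed 2.5 min later, perchloric acid extract assayed for cAMP by 125I radioimmunoassay. Expressed as % change from control isoproterenol-stimulated pmol cAMP/pineal.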

[5] = system: Mus musculus; experiment: In vivo antagonism of reserpine-induced hypothermia in the mice; assay type: functional; details: for minimal effective dose: Mus musculus, read-out: MED
Method in brief: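 Male mice pretreated 18 h earlier with reserpine 5.0 mg/kg sc; compounds in 0.25% Tween 80 in water given ip or po at 1, 3, 10, 30, 100 mg/kg. Rectal temperature read at 1, 2, 3 h post-dose; MED for reversing hypothermia from two-way ANOVA with Dunnett's comparison to control.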

[6] = system: Rattus norvegicus; experiment: (§3) In vivo antagonism of histamine-induced ACTH release in the rat at 10 mg/kg (ip).; assay type: functional
Method in brief: (§4)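 Male Sprague–Dawley rats (200–300 g) given compound in saline ip 1 h before saline or histamine (5 mg/kg ip); decapitated 10 min later, trunk blood serum assayed for ACTH by radioimmunoassay (pg/mL). Two-way ANOVA with Dunnett's and Student–Neuman–Keuls tests; value is % decrease of histamine-stimulated ACTH.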

[7] = system: Rattus norvegicus; experiment: In vivo noradrenergic responsiveness in the rat pineal gland at 10 mg/kg (ip) (single treatment); No significant effect; assay type: functional, organism-based; design: dose 10 mg/kg
[8] = system: Rattus norvegicus; experiment: In vivo noradrenergic responsiveness in the rat pineal gland at 10 mg/kg (ip) (chronic treatment); No significant effect; assay type: functional, organism-based; design: dose 10 mg/kg; method in brief: as §2
[9] = system: Rattus norvegicus; experiment: as §3; assay type: functional; remark: listed apart in the source
Method in brief: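 Male Sprague–Dawley rats (200–300 g), 10 mg/kg in saline ip, 1 h before saline or histamine (5 mg/kg ip). Decapitated 10 min later; trunk-blood serum frozen at -60 °C, ACTH measured by radioimmunoassay (pg/mL). Two-way ANOVA with Dunnett's and Student–Neuman–Keuls tests; expressed as % decrease.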

[10] = system: Rattus norvegicus; experiment: as §1; assay type: functional; remark: listed apart in the source
Method in brief: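 Male Sprague–Dawley rats under continuous light, injected ip twice daily for 5 days (nine injections) with 10 or 30 mg/kg. 1 h after last dose, isoproterenol 2 μmol/kg in 0.1% ascorbic acid (or vehicle). Pineal removed 2.5 min later, perchloric acid extract, cAMP by 125I radioimmunoassay; % change versus isoproterenol-stimulated controls.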

[11] = target: T1, Adrenergic receptor beta (Rattus norvegicus) (UniProt P18090+P10608+P26255)
[12] = target: T2, Serotonin 2 (5-HT2) receptor (Rattus norvegicus) (UniProt P30994+P08909+P14842)
T2 sequence (P08909 whole entry, looked up): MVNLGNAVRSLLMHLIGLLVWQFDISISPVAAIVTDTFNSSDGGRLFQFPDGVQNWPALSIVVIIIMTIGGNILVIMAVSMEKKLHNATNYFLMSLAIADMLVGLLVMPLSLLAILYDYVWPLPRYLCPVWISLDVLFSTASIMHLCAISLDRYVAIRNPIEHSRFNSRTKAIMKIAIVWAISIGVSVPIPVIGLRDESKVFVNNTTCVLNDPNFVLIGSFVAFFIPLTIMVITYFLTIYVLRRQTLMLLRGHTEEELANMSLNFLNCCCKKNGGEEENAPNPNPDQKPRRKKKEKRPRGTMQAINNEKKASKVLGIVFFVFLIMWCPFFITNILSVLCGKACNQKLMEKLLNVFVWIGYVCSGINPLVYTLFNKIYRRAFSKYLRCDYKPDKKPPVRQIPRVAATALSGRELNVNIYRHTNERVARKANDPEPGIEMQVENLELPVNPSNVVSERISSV
T2 sequence (P14842 whole entry, looked up): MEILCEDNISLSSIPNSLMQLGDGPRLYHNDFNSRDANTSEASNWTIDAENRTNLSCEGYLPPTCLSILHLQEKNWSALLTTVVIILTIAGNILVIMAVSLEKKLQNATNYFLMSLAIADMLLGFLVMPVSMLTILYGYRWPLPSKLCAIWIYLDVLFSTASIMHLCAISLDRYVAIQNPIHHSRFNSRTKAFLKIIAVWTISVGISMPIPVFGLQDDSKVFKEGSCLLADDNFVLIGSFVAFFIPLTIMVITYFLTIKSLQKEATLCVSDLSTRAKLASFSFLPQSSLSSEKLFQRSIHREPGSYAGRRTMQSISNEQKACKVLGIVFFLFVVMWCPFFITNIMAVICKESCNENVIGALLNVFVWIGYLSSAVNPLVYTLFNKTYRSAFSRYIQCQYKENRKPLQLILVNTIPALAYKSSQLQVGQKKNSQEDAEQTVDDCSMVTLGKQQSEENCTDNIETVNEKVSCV
T2 sequence (P30994 whole entry, looked up): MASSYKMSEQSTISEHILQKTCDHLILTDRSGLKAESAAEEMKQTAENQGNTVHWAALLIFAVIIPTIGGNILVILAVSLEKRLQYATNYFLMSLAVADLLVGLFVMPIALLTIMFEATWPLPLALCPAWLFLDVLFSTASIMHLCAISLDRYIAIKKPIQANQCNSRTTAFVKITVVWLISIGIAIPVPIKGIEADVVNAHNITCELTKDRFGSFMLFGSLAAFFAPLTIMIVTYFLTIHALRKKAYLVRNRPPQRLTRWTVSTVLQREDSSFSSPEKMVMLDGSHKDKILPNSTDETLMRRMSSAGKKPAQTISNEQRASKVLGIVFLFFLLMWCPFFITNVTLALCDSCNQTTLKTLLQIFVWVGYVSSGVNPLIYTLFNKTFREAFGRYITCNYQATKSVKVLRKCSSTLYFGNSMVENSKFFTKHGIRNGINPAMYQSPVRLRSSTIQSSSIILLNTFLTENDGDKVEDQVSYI

[13] = target: T1, Adrenergic receptor beta (Rattus norvegicus); remark: listed apart in the source
[14] = target: T2, Serotonin 2 (5-HT2) receptor (Rattus norvegicus); remark: listed apart in the source
[15] = system: Rattus norvegicus; experiment: In vivo antagonism of histamine-induced ACTH release in the rodents at 10 mg/kg (ip); No significant effect; assay type: functional, organism-based; design: dose 10 mg/kg; method in brief: as §4

Sequence of Norepinephrine transporter (Q9WTR4 whole entry): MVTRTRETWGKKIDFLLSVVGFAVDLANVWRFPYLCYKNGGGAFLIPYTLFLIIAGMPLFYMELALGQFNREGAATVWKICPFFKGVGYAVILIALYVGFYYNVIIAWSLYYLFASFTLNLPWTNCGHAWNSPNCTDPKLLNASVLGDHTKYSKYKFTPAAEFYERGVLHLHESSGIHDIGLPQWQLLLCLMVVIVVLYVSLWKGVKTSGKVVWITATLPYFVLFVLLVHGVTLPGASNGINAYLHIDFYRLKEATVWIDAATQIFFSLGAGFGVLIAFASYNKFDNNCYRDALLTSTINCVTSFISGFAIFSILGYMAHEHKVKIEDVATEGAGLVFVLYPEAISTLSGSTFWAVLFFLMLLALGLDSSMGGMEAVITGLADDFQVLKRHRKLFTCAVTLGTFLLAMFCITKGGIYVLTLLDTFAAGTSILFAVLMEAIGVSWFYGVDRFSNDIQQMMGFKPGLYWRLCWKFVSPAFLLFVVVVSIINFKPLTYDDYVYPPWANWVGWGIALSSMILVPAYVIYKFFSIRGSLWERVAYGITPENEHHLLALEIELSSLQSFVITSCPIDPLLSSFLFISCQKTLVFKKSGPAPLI

## CN(C)CC(c1ccccc1)C1(O)CCCCC1 (centres undefined)
[1]
  IC50: 1900 nM

## CN(C)CC(c1ccc(C(F)(F)F)cc1)C1(O)CCCCCC1 (centres undefined)
[2]
  IC50: 500 nM
[1]
  IC50: 2400 nM

## COc1cccc(C(CN(C)C)C2(O)CCCC2)c1 (centres undefined)
[2]
  IC50: 680 nM
[1]
  IC50: > 10000 nM

## COc1cccc(C(CN(C)C)C2(O)CCCCC2)c1 (centres undefined)
[2]
  IC50: 190 nM
[3]
  Change: -79%
[1]
  IC50: 620 nM
[4]
  Change: -81%
[5]
  minimal effective dose: 3 mg/kg
[6]
  Decrease: 52%

## CN(C)CC(c1ccc(Br)cc1)C1(O)CCCCC1 (centres undefined)
[7]
  Change: inactive
[2]
  IC50: 110 nM
[1]
  IC50: 210 nM
[8]
  Change: inactive
[5]
  minimal effective dose: 1 mg/kg
[6]
  Decrease: 43%

## CN(C)CC(c1cccc(C(F)(F)F)c1)C1(O)CCCCC1 (centres undefined)
[2]
  IC50: 1440 nM
[1]
  IC50: 360 nM

## CN(C)CC(c1ccc(Br)cc1)C1(O)CCC1 (centres undefined)
[2]
  IC50: 580 nM
[1]
  IC50: 890 nM

## COc1ccc(C(CN(C)C)C2(O)CCCCC2)cc1 (single isomer, unassigned; (-)) [VENLAFAXINE]
[9]; 10 mg/kg
  Decrease: 37%
[10]
  Change: -51%
[3]
  Change: -53%
[5]
  MED: 3 mg/kg

## CN(C)CC(c1ccc(O)cc1)C1(O)CCCCC1 (centres undefined) [DESVENLAFAXINE]
[1]
  IC50: 1160 nM

## CN(C)CC(c1cccc(Br)c1)C1(O)CCCCC1 (centres undefined)
[7]
  Change: inactive
[9]
  Decrease: 67%
[2]
  IC50: 230 nM
[1]
  IC50: 110 nM
[8]
  Change: inactive
[5]
  minimal effective dose: 1 mg/kg

## CN(C)CC(c1ccc(C(F)(F)F)cc1)C1(O)CCCC1 (centres undefined)
[2]
  IC50: 490 nM
[1]
  IC50: 10400 nM

## COc1ccc(C(CN(C)C)C2(O)CCCCC2)cc1Br (centres undefined)
[2]
  IC50: 200 nM
[3]
  Change: -65%
[1]
  IC50: 140 nM
[4]
  Change: -82%
[5]
  minimal effective dose: 1 mg/kg
[6]
  Decrease: 34%

## CN(C)CC(c1ccc(Cl)cc1)C1(O)CCCCC1 (centres undefined)
[2]
  IC50: 180 nM
[1]
  IC50: 300 nM

## CNCC(c1ccc(OC)cc1)C1(O)CCCCC1 (centres undefined) [N-DESMETHYLVENLAFAXINE CHLORIDE]
[2]
  IC50: 1600 nM
[1]
  IC50: 4700 nM

## COc1ccc(C(CN(C)C)C2(O)CCCCC2)cc1 (single isomer, unassigned; (+)) [VENLAFAXINE]
[9]; 10 mg/kg
  Decrease: 54%
[5]
  MED: 30 mg/kg

## COc1ccc(C(CN(C)C)C2(O)CCCCC2)cc1 (single isomer, unassigned; (+))
[7]
  Change: inactive
[8]
  Change: inactive

## COc1ccc(C(CN(C)C)C2(O)CCCCC2)cc1 (stereo in doubt; 4) [VENLAFAXINE]
[3]
  Change: -51%
[4]
  Change: -43%
[5]
  MED: 10 mg/kg
[6]
  Decrease: 26%

## COc1ccc(C(CN(C)C)C2(O)CCCCC2)cc1OC (centres undefined)
[2]
  IC50: 130 nM
[1]
  IC50: 1380 nM

## CNCCCN1c2ccccc2CCc2ccccc21 [DESIPRAMINE]
[7]
  Change: inactive
[4]
  Change: -81%
[5]
  minimal effective dose: 0.4 mg/kg
[6]
  Decrease: 52%

## COc1ccc(C(CN(C)C)C2(O)CCCCCC2)cc1 (centres undefined)
[2]
  IC50: 240 nM
[1]
  IC50: 2070 nM

## COc1ccc(C(CN(C)C)C2(O)CCCCC2)cc1 (stereo in doubt; 4)
[11]
  Binding activity: 61.8 fM/mg
[12]
  Binding activity: 77.8 fM/mg
[13]
  Binding activity: 35 fM/mg
[14]
  Binding activity: 251 fM/mg

## Cc1ccc(C(CN(C)C)C2(O)CCCCC2)cc1 (centres undefined)
[2]
  IC50: 1540 nM
[1]
  IC50: 530 nM

## CN(C)CC(c1ccc(Cl)c(Cl)c1)C1(O)CCCCC1 (centres undefined)
[3]
  Change: -51%
[1]
  IC50: 70 nM
[4]
  Change: -74%
[5]
  minimal effective dose: 3 mg/kg
[6]
  Decrease: 55%

## COc1ccc(C(CN(C)C)C2(O)CCCC2)cc1 (centres undefined)
[2]
  IC50: 400 nM
[1]
  IC50: 5800 nM

## CN(C)CC(c1ccc(C(F)(F)F)cc1)C1(O)CCCCC1 (centres undefined)
[2]
  IC50: 400 nM
[1]
  IC50: 2800 nM

## CN(C)CC(c1cccc(Cl)c1)C1(O)CCCCC1 (centres undefined)
[7]
  Change: inactive
[8]
  Change: inactive
[15]
  Change: inactive
[5]
  minimal effective dose: 1 mg/kg
